Consider four compounds from ChEMBL document CHEMBL3596093, “Synthesis and antimicrobial evaluation of 5-aryl-1,2,4-triazole-3-thione derivatives containing a rhodanine moiety” (2015).

≈ marks a conversion by molar mass, not a printed value. Some results are limits rather than exact numbers.

Test [1] concerns Escherichia coli. In words: Antibacterial activity against Escherichia coli KCTC 1924 after 24 hrs by two-fold serial dilution method. The settings on record: KCTC 1924, 24 h. The test is classed as functional. In outline: (§1)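 Strains grown to mid-log phase in Mueller-Hinton broth, then diluted 1000-fold in the same broth to about 10^5 CFU/mL. Compounds were made up as DMSO stocks and two-fold serially diluted from a final top concentration of 64 µg/mL. Incubation was 37 °C for 24 h. Growth was read as absorbance at 630 nm on a microplate reader. MIC assays were run in triplicate.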

In test [2] the test system is Staphylococcus aureus. In words: Antibacterial activity against methicillin-resistant Staphylococcus aureus CCARM 3167 after 24 hrs by two-fold serial dilution method. As to conditions: CCARM 3167, 24 h. The test is classed as functional. In outline:
(§2)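 Broth microdilution MIC. Bacteria grown to mid-log phase in Mueller-Hinton broth, diluted 1000-fold, about 10^5 CFU/mL. Compounds from DMSO stocks, two-fold serial dilution from a final 64 µg/mL. Incubation at 37 °C for 24 h. Growth read as absorbance at 630 nm on a microplate reader. Run in triplicate.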

Test [3] has as its system Pseudomonas aeruginosa. In words: Antibacterial activity against Pseudomonas aeruginosa 2742 after 24 hrs by two-fold serial dilution method. The test is classed as functional. As to conditions: Pseudomonas aeruginosa, 2742, 24 h. In outline:
as §1

Test [4] has as its system Candida albicans. Put plainly: Antifungal activity against Candida albicans 7535 after 24 hrs by two-fold serial dilution method. The format is functional. As to conditions: Candida albicans, 7535, 24 h.
Test [5] deals with Staphylococcus aureus. Put plainly: Bactericidal activity against Staphylococcus aureus RN4220 after 24 hrs by agar plate method. As to conditions: RN4220, 24 h. The test is classed as functional. In outline: (§3)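 Samples of 5 µL from MIC wells with no visible growth were plated onto fresh Mueller-Hinton agar and incubated a further 24 h at 37 °C. MBC is the lowest concentration giving no visible colony growth on the agar. Assays were run in triplicate.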

For test [6], the system named is Staphylococcus aureus. Put plainly: Antibacterial activity against quinolone-resistant Staphylococcus aureus CCARM 3519 after 24 hrs by two-fold serial dilution method. The format is functional. The settings on record: CCARM 3519, 24 h. The procedure, abridged: as §2
For test [7], the system named is Pseudomonas aeruginosa. Put plainly: Antibacterial activity against Pseudomonas aeruginosa 2004 after 24 hrs by two-fold serial dilution method. The test is classed as functional. The settings on record: Pseudomonas aeruginosa, 2004, 24 h. The procedure, abridged: as §1
The test system of test [8] is Staphylococcus aureus. Put plainly: Antibacterial activity against quinolone-resistant Staphylococcus aureus CCARM 3505 after 24 hrs by two-fold serial dilution method. The format is functional. As to conditions: CCARM 3505, 24 h. The procedure, abridged: as §2
In test [9] the test system is Escherichia coli. In words: Antibacterial activity against Escherichia coli CCARM 1356 after 24 hrs by two-fold serial dilution method. The test is classed as functional. The settings on record: CCARM 1356, 24 h. The procedure, abridged: as §1
Test [10] concerns Staphylococcus aureus. Put plainly: Antibacterial activity against methicillin-resistant Staphylococcus aureus CCARM 3506 after 24 hrs by two-fold serial dilution method. The format is functional. As to conditions: CCARM 3506, 24 h. The procedure, abridged: as §2
Test [11] deals with Staphylococcus aureus. Put plainly: Antibacterial activity against Staphylococcus aureus KCTC 503 after 24 hrs by two-fold serial dilution method. The format is functional. As to conditions: KCTC 503, 24 h. The procedure, abridged: as §1
The test system of test [12] is Staphylococcus aureus. In words: Antibacterial activity against Staphylococcus aureus RN4220 after 24 hrs by two-fold serial dilution method. The format is functional. As to conditions: RN4220, 24 h. In outline: as §2
Test [13] relates to Escherichia coli. In words: Bactericidal activity against Escherichia coli KCTC 1924 after 24 hrs by agar plate method. The test is classed as functional. The settings on record: KCTC 1924, 24 h. The procedure, abridged:
as §3

Test [14] concerns Salmonella typhimurium. Put plainly: Antibacterial activity against Salmonella typhimurium 2421 after 24 hrs by two-fold serial dilution method. The settings on record: Salmonella enterica, 2421, 24 h. The test is classed as functional, Salmonella enterica subsp. enterica serovar Typhimurium. The procedure, abridged:
as §1

For test [15], the system named is Streptococcus mutans. In words: Antibacterial activity against Streptococcus mutans 3065 after 24 hrs by two-fold serial dilution method. The test is classed as functional. The settings on record: Streptococcus mutans, 3065, 24 h. The procedure, abridged:
as §1

Test [16] has as its system Staphylococcus aureus. In words: Antibacterial activity against Staphylococcus aureus KCTC 209 after 24 hrs by two-fold serial dilution method. The test is classed as functional. As to conditions: KCTC 209, 24 h. The procedure, abridged:
as §1

Test [17] concerns Escherichia coli. In words: Ratio of MBC to MIC for Escherichia coli KCTC 1924. The test is classed as functional. The procedure, abridged:
(§4)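 The ratio divides MBC by MIC for the same strain. MIC comes from two-fold broth microdilution in Mueller-Hinton broth (about 10^5 CFU/mL, 37 °C, 24 h, absorbance at 630 nm). MBC comes from subculturing 5 µL from clear wells onto Mueller-Hinton agar for another 24 h at 37 °C, taken as the lowest concentration with no colonies.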

In test [18] the test system is Staphylococcus aureus. Put plainly: Bactericidal activity against quinolone-resistant Staphylococcus aureus CCARM 3519 after 24 hrs by agar plate method. The format is functional. As to conditions: CCARM 3519, 24 h. In outline:
(§5)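 5 µL from each well without visible growth plated on fresh Mueller-Hinton agar, then 37 °C for a further 24 h. MBC is the lowest concentration giving no visible colonies. Run in triplicate.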

The subject of test [19] is Staphylococcus aureus. In words: Bactericidal activity against quinolone-resistant Staphylococcus aureus CCARM 3505 after 24 hrs by agar plate method. The format is functional. The settings on record: CCARM 3505, 24 h. The procedure, abridged:
as §5

The subject of test [20] is Staphylococcus aureus. Put plainly: Bactericidal activity against Staphylococcus aureus KCTC 503 after 24 hrs by agar plate method. The test is classed as functional. As to conditions: KCTC 503, 24 h. The procedure, abridged:
as §5

Test [21] has as its system Staphylococcus aureus. Put plainly: Ratio of MBC to MIC for Staphylococcus aureus KCTC 503. The test is classed as functional. The procedure, abridged: as §4
Test [22] has as its system Staphylococcus aureus. Put plainly: Bactericidal activity against methicillin-resistant Staphylococcus aureus CCARM 3506 after 24 hrs by agar plate method. The format is functional. As to conditions: CCARM 3506, 24 h. In outline: as §5
Test [23] has as its system Staphylococcus aureus. In words: Bactericidal activity against methicillin-resistant Staphylococcus aureus CCARM 3167 after 24 hrs by agar plate method. The format is functional. The settings on record: CCARM 3167, 24 h. The procedure, abridged:
as §5

In test [24] the test system is Streptococcus mutans. In words: Bactericidal activity against Streptococcus mutans 3065 after 24 hrs by agar plate method. The format is functional. As to conditions: Streptococcus mutans, 3065, 24 h. The procedure, abridged: as §3

In general, MIC refers to the smallest concentration in the dilution series that meets the test's criterion for growth inhibition. A high value points to a less susceptible organism. As a reminder, the MBC is the lowest tested concentration that kills the bacteria rather than only halting them. High values mean less potent killing, low ones more potent killing. `O=C(O)CN1C(=O)/C(=C/c2ccc(/C=N/n3c(-c4ccccc4Cl)n[nH]c3=S)cc2)SC1=S`: the MIC in [1] was 64 mg/L (≈ 124 µM); in test [2] it was over 64 mg/L; in [3], over 128 mg/L; in test [4], over 64 mg/L; in test [6], over 64 mg/L; in test [7], over 128 mg/L. Moreover, the MIC was over 64 mg/L in [8]; over 128 mg/L in [9]; over 64 mg/L in [10]; over 64 mg/L in test [11]; 64 mg/L (≈ 124 µM) in test [12]; over 128 mg/L in test [14]. The MIC in [15] and in test [16] was over 64 mg/L each time. The values for the MBC in test [5] and in [13] were 256 mg/L (≈ 496 µM) and 128 mg/L (≈ 248 µM), respectively. The Ratio result in test [17] is on record as “<=4”.

In the case of `O=C(O)[C@H](Cc1ccccc1)N1C(=O)/C(=C/c2ccc(/C=N/n3c(-c4cccc(Br)c4)n[nH]c3=S)cc2)SC1=S`, the MIC in test [1] was 64 mg/L (≈ 98.4 µM); in test [2], 32 mg/L (≈ 49.2 µM); in test [3], over 128 mg/L; in test [4], over 64 mg/L; in test [6], 32 mg/L (≈ 49.2 µM); in [7] it was over 128 mg/L. The MIC in test [8] was 16 mg/L (≈ 24.6 µM); in test [9] it was over 128 mg/L; in test [10] it was 16 mg/L (≈ 24.6 µM); in test [11] it was 64 mg/L (≈ 98.4 µM); in [12], 32 mg/L (≈ 49.2 µM); in [14], over 128 mg/L. The figures for the MIC in test [15] and in [16] were 64 mg/L (≈ 98.4 µM) and over 64 mg/L, respectively. The minimal bactericidal concentration (MBC) came out at 256 mg/L (≈ 393 µM) in test [18]; 256 mg/L (≈ 393 µM) in test [5]; 128 mg/L (≈ 197 µM) in test [19]; 128 mg/L (≈ 197 µM) in test [20]; 64 mg/L (≈ 98.4 µM) in [22]; 128 mg/L (≈ 197 µM) in [23]. Also, the MBC in test [13] was 64 mg/L (≈ 98.4 µM); in [24], over 128 mg/L. Further, the Ratio entry in [21] and in test [17] was “<=4” in each case.

On to `Cc1ccccc1-c1n[nH]c(=S)n1/N=C/c1ccc(/C=C2\SC(=S)N([C@@H](Cc3ccccc3)C(=O)O)C2=O)cc1`, for which the MIC in test [1] was 64 mg/L (≈ 109 µM); in test [2] it was 16 mg/L (≈ 27.3 µM); in test [3] it was over 128 mg/L; in test [4], over 64 mg/L; in test [6], 16 mg/L (≈ 27.3 µM); in test [7], over 128 mg/L. Further, the minimum inhibitory concentration (MIC) is 16 mg/L (≈ 27.3 µM) in test [8]; over 128 mg/L in test [9]; 16 mg/L (≈ 27.3 µM) in test [10]; 16 mg/L (≈ 27.3 µM) in [11]; 16 mg/L (≈ 27.3 µM) in [12]; over 128 mg/L in test [14]. Further, the results for the MIC in [15] and in [16] were 8 mg/L (≈ 13.7 µM) and over 64 mg/L, respectively. For the same compound, the MBC in test [18] was over 128 mg/L; in test [5] it was 64 mg/L (≈ 109 µM); in test [19] it was 64 mg/L (≈ 109 µM); in [20], 32 mg/L (≈ 54.6 µM); in test [22], 64 mg/L (≈ 109 µM); in test [23] it was 32 mg/L (≈ 54.6 µM). The figures for the MBC in test [13] and in test [24] were 64 mg/L (≈ 109 µM) and 16 mg/L (≈ 27.3 µM), respectively. Also, the Ratio result in [21] and in test [17] was “<=4” throughout.

For the compound `O=C(O)CN1C(=O)/C(=C/c2ccc(/C=N/n3c(-c4ccccc4Br)n[nH]c3=S)cc2)SC1=S`, the MIC in test [1] was 64 mg/L (≈ 114 µM); in test [2], 64 mg/L (≈ 114 µM); in [3] it was over 128 mg/L; in test [4], over 64 mg/L; in test [6] it was 64 mg/L (≈ 114 µM); in test [7], over 128 mg/L. Moreover, the MIC is over 64 mg/L in [8]; over 128 mg/L in test [9]; over 64 mg/L in test [10]; over 64 mg/L in [11]; 64 mg/L (≈ 114 µM) in test [12]; over 128 mg/L in [14]. For the same compound, the minimum inhibitory concentration (MIC) in test [15] and in [16] was over 64 mg/L each time. Besides, the MBC in test [18] was over 256 mg/L; in [5], over 256 mg/L; in test [23], 256 mg/L (≈ 457 µM); in test [13], 256 mg/L (≈ 457 µM). Also, the Ratio entry in [17] is “<=4”.
